This is an account of results in ChEMBL document CHEMBL1125046, “Beta-lactam analogues of oxotremorine. 3- and 4-methyl-substituted 2-azetidinones” (J Med Chem, 1990).

The term Kd denotes the equilibrium constant for the complex coming apart. High values mean weaker binding, low ones tighter binding. One may read the Ki as a measure of affinity in units of concentration, obtained from inhibition or displacement. The EC50 is the concentration giving half of the maximal effect.

The target in experiment [1] is Muscarinic acetylcholine receptor. The experiment is described as follows: Dissociation constant of the drug-Muscarinic acetylcholine receptor complex. Type of experiment: protein assay, Cavia porcellus.
Experiment [2] shares this target. The experiment is described as follows: In vitro inhibition of binding of (-)-[3H]-NMS to Muscarinic acetylcholine receptor of rat cerebral cortex was determined. Type of experiment: tissue-based. The method, boiled down:
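Rat cerebral cortex (male Sprague-Dawley, 200–300 g) homogenised in 50 mM Na-K phosphate buffer, pH 7.4, then centrifuged and resuspended at 10 mg wet tissue/mL. Competition with 0.3 nM (–)-[3H]NMS for 30 min at 30 °C, followed by filtration. Nonspecific binding defined with 10 μM atropine. IC50 from a one-site nonlinear fit, converted to Ki by Cheng-Prusoff using NMS Kd 0.076 nM. Three experiments, each in triplicate.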

The species named for experiment [3] is Cavia porcellus. Nature of the experiment: In vitro muscarinic activity against guinea pig ileum was determined. Format: functional. In a few lines: (§1)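 Isolated ileum contractions recorded isotonically at 1 g tension with a displacement transducer. Cumulative concentration-response curves built by raising agonist concentration stepwise by a factor of 2.15. Maximal response expressed as a percentage of the carbachol maximum.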

The species named for experiment [4] is Cavia porcellus. Nature of the experiment: Maximal contractile response as a percentage of that elicited by carbachol. Format: functional. The method, boiled down: as §1

With `O=C1CCCN1CC#CCN1CCCC1` [OXOTREMORINE], the Kd in experiment [1] was 930 nM. For the same molecule, the Ki in experiment [2] was determined as 830 nM. This molecule also yielded an EC50 in the experiment listed under Cavia porcellus [3] of 35 nM. Further, the Emax in the experiment listed under Cavia porcellus [4] is given as 100.
`CC1CC(=O)N1CC#CCN1CCCC1` (configuration not stated) yielded a Kd in experiment [1] of 1700 nM. The Ki in experiment [2] came to 990 nM. In the experiment listed under Cavia porcellus [4], this molecule gave an Emax of 0.
For the molecule `CC1CCC(=O)N1CC#CCN(C)C` (configuration not stated), the Kd in experiment [1] was found to be 4300 nM. Further, in experiment [2], the Ki is 2200 nM. Also, the EC50 in the experiment listed under Cavia porcellus [3] is 910 nM. For the same molecule, the Emax in the experiment filed under Cavia porcellus [4] was 102.
With `CC1CCN(CC#CCN2CCCC2)C1=O` (configuration not stated), the Kd in experiment [1] came out at 11500 nM. This molecule also displayed a Ki in experiment [2] of 1200 nM. Also, a half-maximal response in the experiment filed under Cavia porcellus [3] (EC50) required 500 nM. In the experiment listed under Cavia porcellus [4], this molecule gave an Emax of 100.
As to `CC1CN(CC#CCN2CCCC2)C1=O` (configuration not stated), the Ki in experiment [2] was found to be 5600 nM. In the experiment filed under Cavia porcellus [3], this molecule gave an EC50 of 24000 nM. The Emax in the experiment listed under Cavia porcellus [4] was 23.
With `CC1CC(=O)N(CC#CCN2CCCC2)C1` (configuration not stated), the Kd in experiment [1] worked out at 10000 nM. The molecule also showed a Ki in experiment [2] of 5000 nM. The same molecule had an Emax in the experiment listed under Cavia porcellus [4] of 0.
`CC1CCC(=O)N1CC#CCN1CCCC1` (configuration not stated) registered a Kd in experiment [1] of 93 nM. In addition, in experiment [2], the Ki amounted to 56 nM. For the same molecule, in the experiment listed under Cavia porcellus [4], the Emax is on record as 0.
For the molecule `O=C1CCN1CC#CCN1CCCC1`, the Ki in experiment [2] came out at 940 nM. In addition, a half-maximal response in the experiment listed under Cavia porcellus [3] (EC50) required 290 nM. This molecule also returned an Emax in the experiment listed under Cavia porcellus [4] of 100.
In the case of `CC1CCC(=O)N1CC#CC[N+](C)(C)C` (configuration not stated), the Kd in experiment [1] amounted to 1700 nM. The Ki in experiment [2] stood at 610 nM. Also, a half-maximal response in the experiment filed under Cavia porcellus [3] (EC50) required 180 nM. Moreover, the Emax in the experiment filed under Cavia porcellus [4] stood at 100.
`CC1CC(=O)N1CC#CC[N+](C)(C)C` (configuration not stated): in experiment [2], the Ki was found to be 19600 nM. For the same molecule, a half-maximal effect in the experiment listed under Cavia porcellus [3] (EC50) was put at 55000 nM. The molecule also returned an Emax in the experiment listed under Cavia porcellus [4] of 97.
The like results for `CC1CC(=O)N1CC#CCN(C)C` (configuration not stated) were, in that order, 43000 nM, 88000 nM and 95.
